Sampled rows, rich in hits. Any-hit rate of the full collection: about 1.5%.
APJ agonist: agonists of human apelin receptor APJ, primary screen, CHO-K1 cells, PathHunter beta-arrestin, luminescence | P35414 | 0% DMSO wells, 100% apelin | activation, % at 20 µM | actives 0.11% (n = 330,000);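 active means activation more than six SD over the plate average, tested at 20 µM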
Target sequence (P35414 whole entry, looked up): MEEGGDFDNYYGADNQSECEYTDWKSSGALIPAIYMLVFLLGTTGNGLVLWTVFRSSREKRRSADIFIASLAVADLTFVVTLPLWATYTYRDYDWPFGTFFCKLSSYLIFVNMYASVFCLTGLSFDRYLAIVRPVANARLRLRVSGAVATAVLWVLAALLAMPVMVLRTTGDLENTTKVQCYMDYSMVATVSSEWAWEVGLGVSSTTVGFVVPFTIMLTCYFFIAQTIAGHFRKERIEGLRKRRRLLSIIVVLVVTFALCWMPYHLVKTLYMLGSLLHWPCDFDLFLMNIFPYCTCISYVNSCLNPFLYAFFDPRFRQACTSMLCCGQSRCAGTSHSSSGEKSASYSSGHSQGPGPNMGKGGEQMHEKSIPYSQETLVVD
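Test system – PathHunter CHO-K1 APJ (AGTRL-1) beta-arrestin reporter cells · Input – 1000 cells/well · Compound – single test compound dose, 20 µM final, 1% DMSO · Times – compound stimulation 90 min at 25 °C, detection 60 min · Technique – beta-gal luminescence · Read-out basis – APJ–arrestin association signal · Control set – negative DMSO alone, positive Apelin-13 at 10 nM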
CCR6 antagonist: CCR6 receptor antagonists, primary screen, cell-based, CHO-K1, luminescence, beta-arrestin, uHTS | CHO-K1 CCR6 PathHunter beta-arrestin, CCL20-stimulated | inhibition, % at 20 µM | C-C chemokine receptor type 6 (Homo sapiens), P51684 | actives 0.49% (n = 340,000);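 active means compounds whose inhibition of the agonist-driven luminescence signal at 20 µM reaches about 50%, limit read from the data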;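 further: cells stimulated with CCL20 at 14 nM final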
CXCR6 block: CXCR6 receptor inhibitors, primary screen, cell-based, beta-arrestin, luminescence, CHO-K1 PathHunter, 1536-well; inhibition, % at 20 µM; actives 0.36% (n = 360,000); AID 602244, 2012; in the data active means inhibition above about 34%, passing the limit was not always enough;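 further: antagonist mode with CXCL16 agonist at 10 nM final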
EBI2 block: EBI2 receptor antagonists, beta-arrestin recruitment, primary screen, cell-based, luminescence, 7a,25-OHC stimulation, uHTS. 7a,25-OHC stimulated. actives 0.81% (n = 360,000). AID 651636, 2012. inhibition, % at 5 µM; in the data active means inhibition above about 38%;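 further: enzyme fragment complementation signal reports receptor beta-arrestin coupling in cells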
APJ antagonist: antagonists of human apelin receptor APJ, primary screen, CHO-K1 cells, beta-arrestin complementation, luminescence | inhibition, % at 20 µM | actives 0.32% (n = 330,000) | AID 2521, 2010 | P35414;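 active means inhibition above about 40% at 20 µM, limit read from the data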;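 further: cells challenged with 10 nM apelin-13 agonist together with compound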
Numbers stand for hits; – = inactive; · = no result shown; ! = a repeat was not active.

SMILES | APJ agonist | CCR6 antagonist | CXCR6 block | EBI2 block | APJ antagonist
CCCCn1c(N)c(C(=S)NC(=O)CC(C)C)c(=O)n(C)c1=O | · | · | 48 | – | ·
Cc1[nH]c2ccccc2c1/C=N/Nc1ccc([N+](=O)[O-])cc1 | · | 65 | – | 42 | ·
COc1ccc(OCC(=O)N2CCc3ccccc3C2)cc1 | – | – | – | – | –
CCN(CC)C(=S)SCc1csc(CC(=O)Nc2ccccc2C)n1 | – | – | – | – | –
Cc1ccc(C(=O)N2CCN(S(=O)(=O)c3ccc(C)cc3)CC2)cc1 | – | – | – | – | –
CCOC(=O)N1CCN(C(=O)C2CCN(C(=O)c3ccccc3C)CC2)CC1 | · | · | 109 | – | ·
COc1ccc(C2CC(=O)CCN2S(=O)(=O)c2ccc(C)cc2)cc1 (stereo unspecified) | · | – | – | – | ·
CC(C)C1Nc2c(O)cc(Cl)c([N+](=O)[O-])c2C2C=CCC21 (stereo unspecified) | · | 50 | – | – | ·
O=C1/C(=C/c2ccc(O)cc2)SC(=S)N1CC1CCCO1 (stereo unspecified) | – | – | – | – | 49
CN(C)c1ccc(/C=C/c2ccc3c4ccccc4ccc3[n+]2-c2ccccc2)cc1 | · | 83 | 62 | 45 | ·
CCOC(=O)[C@]12CCC=C1N(Cc1ccc(Cl)cc1Cl)C(=O)[C@H](CC(=O)NCCCOC)C2 | · | · | – | – | ·
O=C1c2ccccc2C(c2nnnn2Cc2ccccc2)N1Cc1cccc(F)c1 (stereo unspecified) | · | · | – | – | ·
COC(=O)[C@]1(C)N[C@H](CN(C)C(=O)c2ccc(C)cc2)[C@@H]2C(=O)N(Cc3ccccc3)C(=O)[C@@H]21 | – | – | – | – | –
COc1ccc(NC(=O)CN2CCN(S(=O)(=O)c3ccc(Cl)cc3)CC2)cc1Cl | – | – | – | 38 | –
CCOC(=O)C1=C(C)N(CCCC(=O)O)C(=O)NC1c1ccccc1OC(=O)c1cccs1 (stereo unspecified) | – | · | · | · | –
COc1ccc(C(=O)c2sc3nc(C)cc(-c4cccs4)c3c2N)cc1 | · | – | – | – | ·
N=c1c(C(=O)NCc2ccc(F)cc2)cc2c(=O)n3ccccc3nc2n1Cc1ccco1 | – | – | – | – | 49
O=C1Nc2ccccc2C1=Nc1ccc(-c2nnc3n2CCCCC3)cc1 | – | 62! | – | – | –
COc1cc(O)c(C(=O)CC(=O)c2ccncc2)c(OC)c1 | · | – | – | – | ·
O=C(NCCCN1CCc2ccccc2C1)C1CCN(S(=O)(=O)N2CCC3(CC2)OCCO3)CC1 | – | – | – | – | –
CC(C)(C)c1nnc(N/N=C/c2ccccc2O)n(N)c1=O | – | – | – | 81 | –
O=C(CN1CCN(S(=O)(=O)c2ccc(Br)cc2)CC1)Nc1ccc(F)cc1 | – | – | – | – | –
CCOC(CN=c1nc(N(C)C)ss1)OCC | · | 92 | 60 | – | ·
O=C1C(Cl)=C(N2CCN(c3ccccc3[N+](=O)[O-])CC2)C(=O)c2ccccc21 | · | · | 42 | – | ·
Cc1cc(Br)ccc1SCC(=O)N1CCN(S(=O)(=O)c2ccccc2)CC1 | – | – | – | 83 | –
SMILES | APJ agonist | CCR6 antagonist | CXCR6 block | EBI2 block | APJ antagonist
CC1(C)CCCN(C(=O)c2ccc3c(c2NCCO)C(=O)c2ccccc2C3=O)C1 | – | – | – | 38 | –
COc1cc(/C=N/N=C(N)N)ccc1OCc1ccccc1Cl | 22 | – | – | – | –
C#CCOCCOCCOCCNc1nc(N2CCN(C(=O)CCCCCCCCCCNC(=O)[C@H]([C@@H](C)CC)n3cc(CCCCN=C(N)N)nn3)CC2)nc(N2CCN(C(=O)CCCCCCCCCCNC(=O)[C@H](CCCCN)n3cc(C[C@@H](C)CC)nn3)CC2)n1 | 58.5 | · | · | · | –
CCN1/C(=c2/s/c(=C3/C(=O)N(c4ccccc4)N=C3C)n(CC)c2=O)C=Cc2ccccc21 | – | 52 | – | – | –
CCOC(=O)c1c(NC(=O)c2cccc(N3C(=O)CCC3=O)c2)sc(C)c1C | – | – | – | – | –
COc1cccc(N(CC(=O)NCCSc2ccccc2)S(C)(=O)=O)c1 | – | – | – | – | –
COc1ccc(NC(=S)c2ccccc2)cc1 | – | – | – | – | –
C=C(C)C(=O)Oc1ccc(N=Nc2ccc(C)cc2)ccc1=O | · | 92 | 65 | – | ·
CC1OC(CC(=O)O)CC2=C1C(=O)c1c(O)cccc1C2=O (stereo unspecified) | · | 89 | 74 | – | ·
COc1ccc(C(=O)Nc2nc3ccccc3s2)c(OC)c1 | – | – | – | 50 | –
CS(=O)(=O)c1sc(C#N)c2c1C(=O)CC(c1ccccc1)C2 (stereo unspecified) | – | 92 | 91 | 66 | 84
Cc1cccc(C)c1NC(=S)N(CCc1ccncc1)C(C)C | – | – | – | – | –
O=[N+]([O-])c1ccc(/C=N/N=C/c2ccc([N+](=O)[O-])o2)o1 | · | 61 | – | – | ·
C/C=C(\C)CN1CCC(n2nccc2NC(=O)CCOc2ccccc2)CC1 | – | – | – | – | –
Cc1cccc2c1NC(=O)C2(c1ccc(O)cc1)c1ccc(O)cc1 | – | – | – | – | –
O=C1ON=C(c2ccccc2)/C1=C/c1ccc(O)cc1 | – | – | 46 | – | –
CC1(C)C(=O)C=CC(=O)C(C)(C)C(=O)C=CC(=O)C(C)(C)C2=CC=C(O2)C(C)(C)C(=O)C=CC1=O | · | 55 | – | – | ·
CC(C)[C@@H]1CC[C@@H](C)C[C@H]1O | · | · | – | – | ·
O=C(O)c1ccccc1NS(=O)(=O)c1cccc(-n2sc3ccccc3c2=O)c1 | – | – | – | 96 | –
OC(c1cccc(CN2CCCCC2)c1)c1ncc(-c2cccc(C(F)(F)F)c2)[nH]1 (stereo unspecified) | · | · | – | – | ·
COCc1cccc(-c2csc(C(O)c3ccccc3)n2)c1 (stereo unspecified) | · | · | – | – | ·
Cc1ccc(S(=O)(=O)N(C)c2ccccc2C(=O)NC2CCCC2)cc1 | – | – | – | – | –
N=c1n(Cc2ccc(Cl)cc2)c2ccccc2n1CC(O)COc1ccccc1 (stereo unspecified) | 15 | – | – | – | –
CC(C)NC(=O)C1(C)CN(S(C)(=O)=O)CC(=O)N1CCCN1CCOCC1 (stereo unspecified) | · | · | · | – | ·
Cc1ccc(C)c(N2CCN(c3ncccc3[N+](=O)[O-])CC2)c1 | – | – | – | – | –
SMILES | APJ agonist | CCR6 antagonist | CXCR6 block | EBI2 block | APJ antagonist
CN1C(=O)/C(=C/c2ccc(O)c([N+](=O)[O-])c2)NC1=S | – | – | – | – | 45
O=C1NC[C@@H](c2ccccc2)OC(=O)[C@@H](Cc2ccc(F)cc2)CC/C=C/C[C@@H]1CC(=O)N(CCO)Cc1ccccc1 | · | – | 56 | – | ·
CN(Cc1ccccc1)S(=O)(=O)c1ccc(NC(=S)NC(=O)C(C)(C)C)cc1 | – | – | – | – | –
CCOC(=O)CN1C(=O)S/C(=C/c2cccc([N+](=O)[O-])c2O)C1=O | – | 56 | – | – | –
C/C(=N/Nc1ccc([N+](=O)[O-])cc1)c1c[nH]c2ccccc12 | – | 70 | – | – | –
Cc1ccc(Nc2nc(-c3c(C)nc4ccccn34)cs2)cc1 | – | – | – | 65 | –
